Measurements from ChEMBL document CHEMBL1156976, “Enhancement of antiproliferative activity by molecular simplification of catalpol” (2010).
Active and inactive are the calls of the source. No cut-off for these calls is given here.

How the values were obtained:
SW1573 [1] = assay: Cell cycle arrest in human SW1573 cells assessed as accumulation at S phase at 1 to 2 uM after 24 hrs using propidium iodide staining by flow cytometry; type: functional, cell-based
Procedure, shortened: (§1)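 Cells were seeded at 2.5–5 × 10^5 per well. After 24 h they were dosed at 1, 2, 3 and 5 for 24 h, then trypsinized and fixed overnight in ice-cold 70% ethanol at −20 °C. Samples were RNase-treated for 30 min at 37 °C in the dark and stained with propidium iodide. DNA content was read by flow cytometry on 25,000 cells/sample, giving sub-G1, G0/G1, S and G2/M fractions.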

WiDr [2] = assay: Induction of apoptosis in human WiDr cells assessed as late apoptotic cells at 3 uM after 24 hrs using FITC-conjugated annexin V and propidium iodide staining by flow cytometry; type: functional
Procedure, shortened: (§2)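 Cells were seeded at 0.25–0.5 × 10^6. After 24 h they were exposed to drug for 24 h, then kept in drug-free medium for a further 24 h. About 10,000 events were read (488/525 and 488/675 nm). Early apoptosis was AnnexinV+/PI−; late apoptosis was AnnexinV+/PI+.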

HBL-100 [3] = assay: Cell cycle arrest in human HBL100 cells assessed as accumulation at sub G1 phase at 3 to 5 uM after 24 hrs using propidium iodide staining by flow cytometry; type: functional, cell-based; procedure, shortened: as §1
SW1573 [4] = assay: Antiproliferative activity against human SW1573 cells after 48 hrs by sulforhodamine B assay; type: functional; details: SW1573, 48 h
Procedure, shortened: (§3)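 SRB assay in RPMI 1640 with 5% heat-inactivated FCS and 2 mM L-glutamine at 37 °C. Seeding was 15,000 cells/well for WiDr, T-47D and HeLa, and 10,000 for A2780, SW1573 and HBL-100. Compound was added on day 1 from DMSO stock (400× top final; 0.25% v/v DMSO control), in triplicate dilutions over 1–100, for 48 h. Cells were fixed with cold 50% TCA for 60 min at 4 °C and read at OD 492 nm. Percentage growth was calculated from T0 and end OD by NCI formulas, as means ± SD of 3–5 experiments.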

SW1573 [5] = assay: Cell cycle arrest in human SW1573 cells assessed as accumulation at sub G1 phase at 3 to 5 uM after 24 hrs using propidium iodide staining by flow cytometry; type: functional, cell-based; procedure, shortened: as §1
HeLa [6] = assay: Induction of apoptosis in human HeLa cells assessed as early apoptotic cells at 3 uM after 24 hrs using FITC-conjugated annexin V and propidium iodide staining by flow cytometry; type: functional; procedure, shortened: as §2
HBL-100 [7] = assay: Antiproliferative activity against human HBL100 cells after 48 hrs by sulforhodamine B assay; type: functional; details: HBL-100, 48 h; procedure, shortened: as §3
HeLa [8] = assay: Decrease in cyclin D1 expression in human HeLa cells at 10 uM by Western blot analysis; type: functional, cell-based; details: TDE = time-dependent effect
Procedure, shortened: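 HeLa cells were treated for 12 and 24 h, then lysed on ice in Tris pH 8.0/NaCl/NP-40/SDS/EDTA buffer with protease and phosphatase inhibitors, and cleared at 10,000 g. Proteins were run by SDS–PAGE and transferred to PVDF. Blots were probed with anti-cyclin D1, followed by HRP secondary for 30 min. Bands were detected by luminol chemiluminescence with p-iodophenol enhancement.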

HeLa [9] = assay: Induction of apoptosis in human HeLa cells assessed as late apoptotic cells at 3 uM after 24 hrs using FITC-conjugated annexin V and propidium iodide staining by flow cytometry; type: functional; procedure, shortened: as §2
HBL-100 [10] = assay: Cell cycle arrest in human HBL100 cells assessed as accumulation at G0/G1 phase at 1 to 2 uM after 24 hrs using propidium iodide staining by flow cytometry; type: functional, cell-based; procedure, shortened: as §1
SW1573 [11] = assay: Cell cycle arrest in human SW1573 cells assessed as accumulation at G0/G1 phase at 1 to 2 uM after 24 hrs using propidium iodide staining by flow cytometry; type: functional, cell-based; procedure, shortened: as §1
A2780 = assay: Antiproliferative activity against human A2780 cells after 48 hrs by sulforhodamine B assay; type: functional; details: A2780, 48 h; procedure, shortened: as §3
WiDr [12] = assay: Antiproliferative activity against human WiDr cells after 48 hrs by sulforhodamine B assay; type: functional; procedure, shortened: as §3
HBL-100 [13] = assay: Cell cycle arrest in human HBL100 cells assessed as accumulation at S phase at 1 to 2 uM after 24 hrs using propidium iodide staining by flow cytometry; type: functional, cell-based; procedure, shortened: as §1
HeLa [14] = assay: Antiproliferative activity against human HeLa cells after 48 hrs by sulforhodamine B assay; type: functional; procedure, shortened: as §3
T47D = assay: Antiproliferative activity against human T47D cells after 48 hrs by sulforhodamine B assay; type: functional; procedure, shortened: as §3
WiDr [15] = assay: Induction of apoptosis in human WiDr cells assessed as early apoptotic cells at 3 uM after 24 hrs using FITC-conjugated annexin V and propidium iodide staining by flow cytometry; type: functional; procedure, shortened: as §2

Row | GI50 (SW1573 [4]) [µM] | GI50 (A2780) [µM] | GI50 (HeLa [14]) [µM] | GI50 (T47D) [µM] | SMILES | Activity (SW1573 [1]) | Activity (WiDr [2]) [%] | Activity (HBL-100 [3]) | Activity (SW1573 [5]) | Activity (HeLa [6]) [%] | GI50 (HBL-100 [7]) [µM] | Activity (HeLa [8]) | Activity (HeLa [9]) [%] | Activity (HBL-100 [10]) | Activity (SW1573 [11]) | GI50 (WiDr [12]) [µM] | Activity (HBL-100 [13]) | Activity (WiDr [15]) [%]
1 | 0.59 | 1.59 | 1.86 | 1.46 | CC(=O)O[C@@H]1OC=C[C@@H]2[C@H]1[C@@H](C)C[C@H]2O[Si](c1ccccc1)(c1ccccc1)C(C)(C)C | inactive | 3.7 | Active | Active | 18 | 0.5 | tde | 25 | Active | Active | 1.26 | inactive | 33
2 | > 100 | > 100 | > 100 | > 100 | OC[C@H]1O[C@@H](O[C@@H]2OC=C[C@H]3[C@H](O)[C@@H]4O[C@]4(CO)[C@@H]23)[C@H](O)[C@@H](O)[C@@H]1O [CATALPOL] | – | – | – | – | – | > 100 | – | – | – | – | > 100 | – | –
3 | 0.43 | 1.24 | 1.68 | 1.62 | CC(=O)O[C@H]1OC=C[C@H]2[C@@H]1[C@H](C)C[C@H]2O[Si](c1ccccc1)(c1ccccc1)C(C)(C)C | – | 2.4 | – | – | 18 | 0.38 | – | 12 | – | – | 1.13 | – | 23
